The text below walks through data of ChEMBL document CHEMBL3045454, “Synthesis and fungicidal activity of aryl carbamic acid-5-aryl-2-furanmethyl ester” (2010).

Test [1] concerns Fusarium oxysporum. In words: Fungicidal activity Fusarium oxysporum assessed as inhibition of mycelium growth at 50 mg/L at 24 degC measured after 2 days. As to conditions: 48 h.
Test [2] has as its system Culex pipiens pallens. In words: Larvicidal activity against fourth-instar Culex pipiens pallens (mosquito) assessed as mortality at 2000 mg/L measured after 8 days. The test is classed as functional. To be noted: 192 h. In a few lines:
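Twenty fourth-instar Culex pipiens pallens larvae are placed in 10 mL of the test solution (acetone/distilled water, final 2000 mg L^-1) and reared for 8 days. Mortality is recorded as percent dead. Acetone serves as blank. Four replicates.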

In test [3] the test system is Corynespora cassiicola. The test is described as follows: Fungicidal activity Corynespora cassiicola assessed as inhibition of mycelium growth at 50 mg/L at 24 degC measured after 2 days. The test is classed as functional. As to conditions: 48 h. Summed up:
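Mycelial growth assay on potato dextrose agar. The compound, as a 50 mg L^-1 DMF solution, is mixed into the PDA and a fungus cake is placed on it. DMF serves as blank. Plates are incubated at 24 ± 0.5 °C for 2 days. Mycelial diameters are measured and the inhibitory rate is calculated from them. Three replicates.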

Test [4] concerns Corynespora cassiicola. In words: Fungicidal activity Corynespora cassiicola assessed as inhibition of mycelium growth at 50 mg/L at 24 degC measured after 2 days. As to conditions: 48 h.
Test [5] deals with Botrytis cinerea. The test is described as follows: Fungicidal activity Botrytis cinerea assessed as inhibition of mycelium growth at 50 mg/L at 24 degC measured after 2 days. As to conditions: 48 h.
For test [6], the system named is Plutella xylostella. In words: Insecticidal activity against Plutella xylostella (diamondback moth) assessed as mortality at 600 mg/L measured after 72 hr. The format is functional.
The subject of test [7] is Plutella xylostella. In words: Insecticidal activity against Plutella xylostella assessed as mortality at 5 mg/L measured after 72 hr. The test is classed as functional.

`O=C(NC(=O)c1c(Cl)cccc1Cl)OCc1ccc(-c2cccc(Cl)c2)o1`: the inhibition at 50 µg/mL in test [1] is 14.5%; in test [3], 53.3%; in test [4] it was 19%; in test [5], 13%. Also, the mortality at 2000 µg/mL in test [2] is 10%. In addition, the mortality at 600 µg/mL in test [6] stood at 10%.

`O=C(NC(=O)c1ccccc1Cl)OCc1ccc(-c2cccc(F)c2)o1`: the inhibition at 50 µg/mL in test [1] came out at 14.5%; in test [3], 53.3%; in test [4], 37.3%; in test [5] it was 48.9%. The mortality at 2000 µg/mL in test [2] was determined as 10%. Also, the mortality at 600 µg/mL in test [6] is 0%.

Regarding `O=C(NC(=O)c1c(Cl)cccc1Cl)OCc1ccc(-c2ccccc2Cl)o1`, the inhibition at 50 µg/mL came out at 35.3% in test [1], 83.1% in test [3], 34.7% in test [4] and 41.4% in test [5]. For the same molecule, the mortality at 2000 µg/mL in test [2] is 0%. In test [6], the mortality at 600 µg/mL was 0%.

Turning to `O=C(NC(=O)c1c(F)cccc1F)OCc1ccc(-c2ccc(Cl)cc2)o1`, the inhibition at 50 µg/mL in test [1] is 92.3%; in test [4], 71.6%; in test [5] it was 100%. In addition, the mortality at 2000 µg/mL in test [2] was found to be 10%. Moreover, the mortality at 600 µg/mL in test [6] was 0%.

As to `O=C(NC(=O)c1ccccc1Cl)OCc1ccc(-c2ccccc2Br)o1`, the inhibition at 50 µg/mL was 25.2% in test [1], 67.3% in test [3], 42.5% in test [4] and 54.3% in test [5]. In test [2], the mortality at 2000 µg/mL was 0%. The mortality at 600 µg/mL in test [6] amounted to 0%.

Turning to `O=C(NC(=O)c1c(Cl)cccc1Cl)OCc1ccc(-c2ccccc2Br)o1`, the inhibition at 50 µg/mL in test [1] turned out to be 42.3%; in test [3], 79.2%; in test [4], 39.9%; in test [5], 44.8%. Also, the mortality at 2000 µg/mL in test [2] was found to be 0%. Further, in test [6], the mortality at 600 µg/mL came to 0%.

For the molecule `CC(C)(C)N(NC(=O)c1ccccc1)C(=O)c1ccccc1` [RH-5849], the mortality at 2000 µg/mL in test [2] came to 0%.

Consider `O=C(NC(=O)c1c(Cl)cccc1Cl)OCc1ccc(-c2ccccc2F)o1`, for which the inhibition at 50 µg/mL was 1.5% in test [1], 70.4% in test [3], 36% in test [4] and 57.3% in test [5]. For the same molecule, the mortality at 2000 µg/mL in test [2] is 0%. Besides, the mortality at 600 µg/mL in test [6] amounted to 10%.

As for `COC(=O)NC(=S)Nc1ccccc1NC(=S)NC(=O)OC` [THIOPHANATE METHYL], in test [1], the inhibition at 50 µg/mL amounted to 34.2%.

Turning to `O=C(NC(=O)c1c(F)cccc1F)OCc1ccc(-c2ccc(F)cc2)o1`, the inhibition at 50 µg/mL in test [1] worked out at 49.4%; in test [3], 56%; in test [4] it was 22.1%; in test [5] it was 58.5%. In addition, in test [2], the mortality at 2000 µg/mL turned out to be 0%. In addition, the mortality at 600 µg/mL in test [6] was found to be 10%.

Turning to `O=C(NC(=O)c1c(F)cccc1F)OCc1ccc(-c2ccccc2Cl)o1`, the inhibition at 50 µg/mL worked out at 41.2% in test [1], 36.6% in test [3], 43.5% in test [4] and 66.6% in test [5]. In addition, the mortality at 2000 µg/mL in test [2] stood at 0%. Besides, the mortality at 600 µg/mL in test [6] came to 0%.

As for `O=C(NC(=O)c1ccccc1Cl)OCc1ccc(-c2ccc(F)cc2)o1`, the inhibition at 50 µg/mL in test [1] turned out to be 4.46%; in test [3], 60.6%; in test [4], 38.6%; in test [5], 40.6%. In addition, the mortality at 2000 µg/mL in test [2] was 10%. Moreover, in test [6], the mortality at 600 µg/mL was 0%.

On to `O=C(NC(=O)c1ccccc1Cl)OCc1ccc(-c2ccccc2Cl)o1`, for which the inhibition at 50 µg/mL in test [1] was determined as 0%; in test [3] it was 69.8%; in test [4] it was 43.8%; in test [5] it was 25%. Moreover, in test [2], the mortality at 2000 µg/mL turned out to be 20%. Further, the mortality at 600 µg/mL in test [6] amounted to 0%.

As to `N#Cc1nn(-c2c(Cl)cc(C(F)(F)F)cc2Cl)c(N)c1[S+]([O-])C(F)(F)F` (stereo unspecified) [FIPRONIL], the mortality at 5 µg/mL in test [7] is 100%.

`O=C(NC(=O)c1c(Cl)cccc1Cl)OCc1ccc(-c2ccc(Br)cc2)o1`: the inhibition at 50 µg/mL was 32.8% in test [1], 64.7% in test [3], 54.4% in test [4] and 52.8% in test [5]. Also, in test [2], the mortality at 2000 µg/mL came out at 10%. Besides, the mortality at 600 µg/mL in test [6] came to 0%.

In the case of `O=C(NC(=O)c1c(F)cccc1F)OCc1ccc(-c2ccccc2F)o1`, the inhibition at 50 µg/mL was 44.6% in test [1], 44.5% in test [4] and 70.4% in test [5]. Moreover, in test [2], the mortality at 2000 µg/mL is 0%. In addition, the mortality at 600 µg/mL in test [6] came out at 0%.

On to `O=C(NC(=O)c1c(Cl)cccc1Cl)OCc1ccc(-c2ccc(F)cc2)o1`, for which the inhibition at 50 µg/mL is 35.3% in test [1], 72.7% in test [3], 37.3% in test [4] and 37.1% in test [5]. The mortality at 2000 µg/mL in test [2] was 0%. The mortality at 600 µg/mL in test [6] worked out at 0%.

As to `O=C(NC(=O)c1c(Cl)cccc1Cl)OCc1ccc(-c2ccc(Cl)cc2)o1`, the inhibition at 50 µg/mL in test [1] stood at 44.6%; in test [3], 67.9%; in test [4], 33.3%; in test [5], 48.1%. Also, the mortality at 2000 µg/mL in test [2] came to 0%. The mortality at 600 µg/mL in test [6] was 10%.

Take `O=C(NC(=O)c1c(Cl)cccc1Cl)OCc1ccc(-c2cccc(F)c2)o1`: the inhibition at 50 µg/mL in test [1] was determined as 8.82%; in test [3], 62%; in test [4], 12.9%; in test [5], 32.6%. The mortality at 2000 µg/mL in test [2] stood at 10%. In test [6], the mortality at 600 µg/mL was found to be 20%.

As for `O=C(NC(=O)c1ccccc1Cl)OCc1ccc(-c2cccc(Cl)c2)o1`, the inhibition at 50 µg/mL in test [1] was -3.03%; in test [3], 38.6%; in test [4], 24.9%; in test [5] it was 24.1%. In test [2], the mortality at 2000 µg/mL is 0%. The mortality at 600 µg/mL in test [6] is 0%.

For the molecule `Cc1cc(C)nc(Nc2ccccc2)n1` [PYRIMETHANIL], in test [5], the inhibition at 50 µg/mL came out at 48.9%.

On to `O=C(NC(=O)c1c(F)cccc1F)OCc1ccc(-c2ccc(F)cc2F)o1`, for which the inhibition at 50 µg/mL is 44.6% in test [1], 42.5% in test [4] and 64% in test [5]. Further, in test [2], the mortality at 2000 µg/mL amounted to 10%. The mortality at 600 µg/mL in test [6] is 0%.

Take `O=C(NC(=O)c1c(F)cccc1F)OCc1ccc(-c2cccc(F)c2)o1`: the inhibition at 50 µg/mL in test [1] worked out at 7.63%; in test [3] it was 38.4%; in test [4], 31.5%; in test [5] it was 60.4%. Besides, the mortality at 2000 µg/mL in test [2] came to 10%. For the same molecule, the mortality at 600 µg/mL in test [6] worked out at 0%.

As to `O=C(NC(=O)c1ccccc1Cl)OCc1ccc(-c2ccc(Cl)cc2)o1`, the inhibition at 50 µg/mL amounted to 14.5% in test [1], 75.5% in test [3], 66% in test [4] and 55.1% in test [5]. In addition, the mortality at 2000 µg/mL in test [2] came out at 10%. In addition, the mortality at 600 µg/mL in test [6] was found to be 0%.

Regarding `O=C(NC(=O)c1ccccc1Cl)OCc1ccc(-c2ccc(Br)cc2)o1`, the inhibition at 50 µg/mL in test [1] was 10.2%; in test [3] it was 50.2%; in test [4], 59.9%; in test [5] it was 34.4%. The mortality at 2000 µg/mL in test [2] amounted to 10%. The mortality at 600 µg/mL in test [6] came to 0%.

In the case of `N#Cc1c(Cl)c(Cl)c(Cl)c(C#N)c1Cl` [CHLOROTHALONIL], in test [4], the inhibition at 50 µg/mL was 23.3%.

As to `O=C(NC(=O)c1c(F)cccc1F)OCc1ccc(-c2ccccc2Br)o1`, the inhibition at 50 µg/mL is 42.3% in test [1], 52.2% in test [4] and 54.3% in test [5]. For the same molecule, the mortality at 2000 µg/mL in test [2] was 20%. The mortality at 600 µg/mL in test [6] is 10%.

As for `O=C(NC(=O)c1c(Cl)cccc1Cl)OCc1ccc(-c2ccc(F)cc2F)o1`, the inhibition at 50 µg/mL in test [1] was 15.9%; in test [3], 63.3%; in test [4], 16%; in test [5], 27.9%. Further, the mortality at 2000 µg/mL in test [2] is 10%. In test [6], the mortality at 600 µg/mL worked out at 1%.

For the molecule `O=C(NC(=O)c1c(F)cccc1F)OCc1ccc(-c2ccc(Br)cc2)o1`, the inhibition at 50 µg/mL in test [1] came to 7.38%; in test [3], 63.3%; in test [4] it was 57.8%; in test [5], 62.2%. Further, the mortality at 2000 µg/mL in test [2] was 0%. For the same molecule, the mortality at 600 µg/mL in test [6] is 10%.

`O=C(NC(=O)c1ccccc1Cl)OCc1ccc(-c2ccccc2F)o1`: the inhibition at 50 µg/mL in test [1] is 1.5%; in test [3], 65.3%; in test [4] it was 26.3%; in test [5], 34.4%. In addition, in test [2], the mortality at 2000 µg/mL stood at 10%. Moreover, in test [6], the mortality at 600 µg/mL was 0%.

For the molecule `O=C(NC(=O)c1c(F)cccc1F)OCc1ccc(-c2cccc(Cl)c2)o1`, the inhibition at 50 µg/mL in test [1] is 45.4%; in test [4] it was 50.5%; in test [5], 63.5%. In addition, the mortality at 2000 µg/mL in test [2] was found to be 10%. Also, in test [6], the mortality at 600 µg/mL amounted to 0%.

As a reminder, the inhibition is the change of the read-out against control, counted positive when it falls. The mortality is the percentage killed.
